Assay outcomes as filed in PubChem.
Yeast growth inh: yeast BB579 growth reduction in restrictive medium. S. cerevisiae BB579 growth, OD615, 48 h. inhibition, % at 10 µM. 140,000 tested, 0.51% active. AID 804;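 active means inhibition above a set limit, 3 SD over the mean compound inhibition, cut at about 44% in these data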
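System: Saccharomyces cerevisiae DeaD strain BB579, replicative lifespan model yeast. Buffer or medium: restrictive glucose-based CSMM-D medium. Doses: one dose, 10 µM compound with 0.25% DMSO. Timing: 4 h preincubation and 48 h exposure at 30 °C. Detection: turbidity as optical density at 615 nm. Benchmarks: amphotericin B 10 µg/mL, positive.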
RAM network inh: inhibitors of the yeast RAM network; S. cerevisiae dse1pr::URA3 reporter, 5-FOA growth OD615, 2 d; analog-sensitive cbk1-as2 kinase mutant strain; inhibition, % at 50 µM; 190,000 tested, 1.8% active; AID 868;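 active means inhibition above a set limit, 3 SD over mean compound inhibition, cut at about 8.4% in these data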;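 further: 0% = DMSO-only wells with no growth and 100% = 10 µM 1-NA-PP1 full growth; inhibition rescues growth on 5-FOA so higher OD means more RAM inhibition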
Yeast life ext: yeast lifespan extension; S. cerevisiae growth with nicotinamide, OD615; deaD strain in restrictive glucose medium; inhibition of the nicotinamide effect, % at 10 µM; 130,000 tested, 0.68% active; AID 775;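 active means inhibition above a set limit, placed 3 SD over the median of all compounds, cut at about 26% in these data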;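 further: 0% = nicotinamide-treated wells and 100% = cells grown without nicotinamide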
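Measured by: optical density (absorbance) at 615 nm; System: modified budding yeast, DeaD strain; Medium: restrictive CSMM-D dextrose medium; Timing: 4 h preincubation then 48 h treatment at 30 °C.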
* = called active by the depositor; x = not tested or not shown. A selection: hits, their analogues and other compounds. The true share with any hit is near 2.6%.

SMILES	Yeast growth inh	RAM network inh	Yeast life ext
CC(=O)Nc1cccc2c1C(=O)N(c1ccccc1OC(C)=O)C2=O	x	2	x
Cc1ccc(S(=O)(=O)n2nc(C)cc2C)cc1	-30	0	-7
Oc1ccc2ccccc2c1C=Nc1ccc(N2CCOCC2)cc1	-16	1	49*
Cc1cc(C)nc(NCCC(=O)O)n1	x	0	x
O=C(NNc1ccc(Cl)nn1)c1ccc(Cl)cc1	-5	0	6
CC(=O)c1cccc(NS(=O)(=O)c2ccc(N/C=C/C(=O)c3ccc(F)cc3)cc2)c1	-25	9.6*	7
CCOC(=O)C1=C(CC)Nc2ccccc2N=C1NC(=O)c1oc2ccccc2c1C	x	4	x
O=C(CN1C(=O)c2ccccc2S1(=O)=O)NC(Nc1ccccc1F)C(Cl)(Cl)Cl (stereo unspecified)	x	2	x
Cc1ccc(Oc2ccc(Cl)cc2NC(=O)c2ccc(F)cc2F)cc1	-30	8.9*	6
CCOC(=O)c1ccc(NC(=O)CCc2nc(-c3ccccc3Cl)no2)cc1	-51	8	-8
C/C(=N/NC(=O)c1ccc2nc[nH]c2c1)c1cccs1	-8	0	-4
Nn1c(=O)c2ccccc2n2c(SCc3ccc(C(F)(F)F)cc3)nnc12	-13	8.6*	-11
COc1c(/C=N/Nc2ccc([N+](=O)[O-])cc2[N+](=O)[O-])c(C)nn1-c1ccccc1	-38	3	37
Cc1ccc(S(=O)(=O)NC2CCCc3ccccc32)cc1C (stereo unspecified)	-57	2	-4
CCCc1cc(C(=O)Cc2ccc(F)cc2)c(O)cc1O	92*	-2	-23
CCN(CC)S(=O)(=O)c1cccc(NC(=O)c2ccc(Br)cc2)c1	x	9.7*	x
O=C(NC(=S)N(CC1CCC1)CC1CCCO1)c1cccc([N+](=O)[O-])c1 (stereo unspecified)	x	1	x
CCCCCCNC(=O)C(C#N)c1nc2ccccc2nc1N1CCCC1 (stereo unspecified)	-4	5	-4
Cc1ccc(S(=O)(=O)CCC(=O)OCC(=O)Nc2cc(C)on2)cc1	-28	1	-9
O=C(/C=C/c1cccs1)Nc1ccncc1	-13	3	0
CCOC(=O)c1cn(-c2ccc(F)c(F)c2F)c2c(F)c(F)c(F)cc2c1=O	-40	3	-8
COc1ccc(C(C#N)N2CCC(c3ccccc3)=N2)cc1OC (stereo unspecified)	x	3	x
COc1ccc2ncc(OC(C)=O)cc2c1	3	0	-7
N=C1C(c2nc3ccccc3s2)=C(O)CN1NC(=O)c1c[nH]c2ccccc12	x	8.5*	x
O=c1c2cc(N3CCOCC3)ccc2[nH]c(=S)n1CCc1ccccc1	x	7	x
SMILES	Yeast growth inh	RAM network inh	Yeast life ext
CCCCCSc1nc2c(c(=O)[nH]c(=O)n2C)n1C	13	0	58*
CCCCN(CC)CCNC(=O)c1nn(-c2ccc(OC)cc2)c(=O)c2c1c1ccccc1n2C	x	2	x
COc1ccccc1NS(=O)(=O)c1ccc(N/N=C/c2c(C)nn(-c3ccccc3)c2N2CCCC2)c([N+](=O)[O-])c1	-45	9.6*	2
COc1ccc(-c2ccc(-c3noc(-c4cccs4)n3)c(OC)n2)cc1	-18	2	-10
CC(=O)Nc1ccccc1OC(C)C(=O)NC(C)c1ccc(F)cc1 (stereo unspecified)	-21	-1	-1
COc1cccc(N2CCN(C(=O)C3CCN(S(=O)(=O)c4cccs4)CC3)CC2)c1	x	7	x
Cc1ccc(S(=O)(=O)N(CC(=O)Nc2ccccc2C(=O)O)c2ccc(Cl)cc2)cc1	x	8.5*	x
CCN(CC)S(=O)(=O)c1ccc(OC)c(NC(=O)c2cc(=O)[nH]c3ccccc23)c1	x	2	x
CCOC(=O)c1c(-c2ccc(OC)cc2)csc1NC(=O)CSc1nnc(C)c(=O)[nH]1	x	5	x
CC1=NN(c2ccccc2)C(=O)/C1=C\C=C1/N(C)c2ccccc2C1(C)C	10	-1	-8
Cc1c(NC(=O)C(C)OC(=O)CCC2CCCC2)c(=O)n(-c2ccccc2)n1C (stereo unspecified)	x	2	x
CCCc1[nH][nH]c(=O)c1C(c1cccc(Cl)c1)C(C#N)C#N (stereo unspecified)	-58	2	17
Cc1nc(N2CCC(C)CC2)c2nnn(Cc3ccccc3)c2n1	-25	1	x
CC(C)N=c1scc(-c2cccs2)n1/N=C/c1ccc(O)c(O)c1O	96*	2	2
CCc1ccc(S(=O)(=O)NC(=S)Nc2ccccc2)cc1	x	2	x
CCOC(=O)C1CCCCN1C(=O)CCc1c(C)nc2cc(-c3ccccc3)nn2c1C (stereo unspecified)	48*	0	10
CN(C)C(CNS(=O)(=O)c1ccc(Cl)cc1)c1cccnc1 (stereo unspecified)	-13	1	4
CCN(CC)S(=O)(=O)c1cccc(C(=O)Nc2cccc(C)c2)c1	11	0	-7
Cc1c(NC(=O)C(=O)/C=C(\O)c2ccc(Cl)cc2)c(=O)n(-c2ccccc2)n1C	-41	-1	79*
CC(=O)Oc1ccc2c(=O)c(N3C(=O)c4ccccc4C3=O)c(C)oc2c1	-39	1	28*
Cc1ccc(C)c(NC(=O)c2ccccc2NC(=O)C2CCCO2)c1 (stereo unspecified)	x	2	x
